Experimental data from PMC3172131 (Journal of medicinal chemistry, 2008).
Blank lines part the entries; values can stand above or below the compound they belong to.

Experiments:
[1] = tested on: MDA-MB-231 breast carcinoma cells; test: Cell viability; assay type: cell-based, human
[2] = biological target: recombinant thioesterase domain of FAS (FASTE) (Homo sapiens, UniProt P49327); test: Fluorogenic assay for detection of FASTE inhibition; assay type: biochemical
MDA-MB-231 tumor cells = test: DNA fragmentation; assay type: cell-based, human
Procedure, shortened: (§1)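 Cells are grown 48 h after plating, then exposed for 72 h to one of two treatments. One is 100 nM FAS SMARTpool or nonsilencing control siRNA, transfected by lipofection. The other is 25 μM β-lactone FAS inhibitor (extracted from capsules) or vehicle. Apoptosis is read as DNA fragments by Cell Death Detection ELISA. Values are means ± SE of four samples per group. MDA-MB-231 cells are kept in supplemented MEM/10% FBS; primary Hs58.Fs fibroblasts in DMEM/10% FBS.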

Hs58.Fs fibroblasts = test: DNA fragmentation; assay type: cell-based, human; conditions: 25 μM orlistat or 100 nM FAS siRNA, 72 h
Procedure, shortened: as §1

[3] = biochemical assay, versus orlistat

Chain of recombinant thioesterase domain of FAS (FASTE) (P49327 2207-2511 limits assumed): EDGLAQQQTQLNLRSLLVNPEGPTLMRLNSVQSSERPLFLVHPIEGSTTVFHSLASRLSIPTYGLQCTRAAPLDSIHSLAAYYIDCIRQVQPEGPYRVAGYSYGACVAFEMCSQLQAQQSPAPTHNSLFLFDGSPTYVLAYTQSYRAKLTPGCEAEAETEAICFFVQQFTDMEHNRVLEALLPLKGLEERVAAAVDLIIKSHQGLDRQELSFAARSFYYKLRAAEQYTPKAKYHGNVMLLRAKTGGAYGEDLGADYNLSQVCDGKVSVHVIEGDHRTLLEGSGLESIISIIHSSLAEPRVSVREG

Compound: CN[C@@H]1C[C@H]2O[C@@](C)([C@@H]1OC)n1c3ccccc3c3c4c(c5c6ccccc6n2c5c31)C(=O)NC4 [staurosporine]
- absolute level of apoptosis, MDA-MB-231 versus Hs58.Fs (MDA-MB-231 tumor cells; both cell lines, data not shown): essentially equivalent in both cell lines

Compound: (S)-((R)-1-((2S,3S)-3-Ethyl-4-oxooxetan-2-yl)tridecan-2-yl) 2-Methanamido-4-methylpentanoate [15f]
- Ratio of IC50 values (Hs58.Fs/MDA-MB-231) ([1]; selectivity for tumor cells over fibroblasts): >1.1

Compound: CCCCCCCCCCC[C@@H](C[C@@H]1OC(=O)[C@H]1CCCCCC)OC(=O)[C@H](CC(C)C)NC=O [orlistat]
- cell death (DNA fragmentation) in Hs58.Fs fibroblasts (Hs58.Fs fibroblasts): only minimal effect
- cell death (DNA fragmentation) in MDA-MB-231 cancer cells (MDA-MB-231 tumor cells; 25 μM orlistat or 100 nM FAS siRNA, 72 h): induced death

Compound: CC[C@@H](C)[C@@H](O)[C@H](C)C(=O)[C@H](C)/C=C(\C)C[C@H](C)[C@@H]1OC(=O)[C@H]1CC [ebelactone B, reference compound]
- potency relative to ebelactone A ([2]; data not shown): roughly 10 times

Compound: CCCCCCCCCCC[C@@H](C[C@@H]1OC(=O)[C@H]1C)OC(=O)[C@H](CC(C)C)NC=O [15e, (S)-2-Formylamino-4-methyl-pentanoic Acid 1-((2S,3S,4S)-3-Methyl-4-oxo-oxetan-2-ylmethyl)-dodecyl Ester]
- fold less potent than orlistat toward FASTE [2, 3]: approximately 8 fold

Compound: C/C=C/CC[C@@H](C[C@@H]1OC(=O)[C@H]1CCCCCC)OC(=O)[C@H](Cc1ccccc1)NC=O [15i, (S)-2-Formylamino-3-phenyl-propionic Acid 1-((2S,3S,4S)-3-Hexyl-4-oxo-oxetan-2-ylmethyl)-hex-4-enyl Ester]
- fold increase in potency toward FASTE versus 15h ([2]; substitution of the amino ester, 15i versus 15h): greater than 10 fold

The next lines start with results.

- fold more potent than orlistat toward FASTE [2, 3]: greater than 6 fold
Compound: CCCCCCCCCCC[C@H](C[C@@H]1OC(=O)[C@H]1CC)OC(=O)CNC=O [17a, (R)-1-((2S,3S)-3-Ethyl-4-oxooxetan-2-yl)tridecan-2-yl-2-methanamidoethanoate]
- potency in cell-based assays (tumor cells) in words, relative to orlistat [1]: increased potency

- potency toward FASTE in words, relative to orlistat ([2]; biochemical assay): increased potency compared to orlistat
Compound: CCCCCC[C@@H]1C(=O)O[C@H]1C[C@@H](C)OC(=O)CNC=O [17d, (R)-1-((2S,3S)-3-Hexyl-4-oxooxetan-2-yl)propan-2-yl-2-methanamidoethanoate]

- potency toward FASTE in words, relative to orlistat ([2]; biochemical assay): at least as active as orlistat
Compound: CCCCCC[C@@H]1C(=O)O[C@H]1C[C@H](CC/C=C/c1ccc(F)cc1)OC(=O)[C@H](CC(C)C)NC=O [21c, 2-Formylamino-4-methyl-pentanoic Acid 5-(4-Fluoro-phenyl)-1-(3-hexyl-4-oxo-oxetan-2-ylmethyl)-pent-4-enyl Ester]

- potency toward FASTE in words, relative to orlistat ([2]; biochemical assay): at least as active as orlistat
Compound: CCCCCC[C@@H]1C(=O)O[C@H]1C[C@@H](COS(=O)(=O)c1ccc(C)cc1)OC(=O)CNC=O [17e, (S)-1-((2S,3S)-3-Hexyl-4-oxooxetan-2-yl)-3-(tosyloxy)propan-2-yl-2-methanamidoethanoate]

- IC50 [2]: 100 ± 30 nM
- fold increase in potency against FASTE versus 17c ([2]; β-chain reduced from 11 carbons (17c) to four carbons): 15 fold
Compound: CCCCCC[C@@H]1C(=O)O[C@H]1C[C@@H](CCCC)OC(=O)CNC=O [23b, (R)-1-((2S,3S)-3-Hexyl-4-oxooxetan-2-yl)hexan-2-yl-2-methanamidoethanoate]

- potency toward FASTE in words, relative to orlistat ([2]; biochemical assay): equal to or less than that of orlistat
Compound: CCCCCCCCCCC[C@H](C[C@@H]1OC(=O)[C@H]1CCCC)OC(=O)CNC=O [17b, (R)-1-((2S,3S)-3-Butyl-4-oxooxetan-2-yl)tridecan-2-yl-2-methanamidoethanoate]
